“And” between values parts separate entries of the source, which are not always exact repeats. Equal entries are not always repeated. Square brackets hold non-standard residues; d marks the D form. Peptide text beside a SMILES is read from it. * marks the point of attachment. Tyr(Nα,Nα-Bn2) = O=C([C@H](Cc1ccc(O)cc1)N(Cc1ccccc1)Cc1ccccc1)*; Phe(4-N(CH2CH2Cl)2) = N[C@@H](Cc1ccc(N(CCCl)CCCl)cc1)C(=O)O; Tyr(Nα,Nα-allyl2) = C=CCN(CC=C)[C@@H](Cc1ccc(O)cc1)C(=O)*; Aib = CC(C)(N)C(=O)O
Columns and labels:
[1] = target: Mu-type opioid receptor (Cavia porcellus) (UniProt P97266); settings: 1 uM
Mu-type opioid receptor (Cavia porcellus), sequence (P97266 whole entry): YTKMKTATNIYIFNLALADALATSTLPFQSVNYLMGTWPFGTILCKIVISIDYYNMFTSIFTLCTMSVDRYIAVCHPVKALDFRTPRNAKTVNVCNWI

Cavia porcellus [2] = species on record: Cavia porcellus; assay: Reversible opioid agonist activity in the electrically stimulated guinea pig ileum(GPI) at 1 uM concentration (Experiment 2)
[3] = target: Mu-type opioid receptor (Homo sapiens) (UniProt P35372); assay: Ratio of IC50 of […] (agonist) after 10 min of incubation along with compound (antagonist) and IC50 of agonist in absence of compound for mu opioid receptor at 1 uM in MVD assay; assay type: functional; settings: Mus musculus
Mu-type opioid receptor (Homo sapiens), sequence (P35372 whole entry): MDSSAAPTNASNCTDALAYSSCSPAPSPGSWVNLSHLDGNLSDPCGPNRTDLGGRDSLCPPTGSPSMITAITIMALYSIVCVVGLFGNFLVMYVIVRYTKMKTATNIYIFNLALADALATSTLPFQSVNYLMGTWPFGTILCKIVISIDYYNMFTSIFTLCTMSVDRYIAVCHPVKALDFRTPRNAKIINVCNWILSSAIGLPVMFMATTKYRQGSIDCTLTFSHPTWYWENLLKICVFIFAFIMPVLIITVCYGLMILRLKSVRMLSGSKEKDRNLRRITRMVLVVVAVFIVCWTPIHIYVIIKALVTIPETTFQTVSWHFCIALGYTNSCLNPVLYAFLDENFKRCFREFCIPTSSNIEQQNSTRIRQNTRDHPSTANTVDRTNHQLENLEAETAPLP
Method in brief: (§1)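 Reversible antagonism was measured in electrically stimulated isolated tissue (MVD or GPI) with the antagonist present. Agonists were morphine (μ), ethylketazocine (κ) and DADLE (δ). The value is the agonist IC50 with antagonist divided by the IC50 without it, i.e. the fold rightward shift of the agonist dose-response curve. Mean ± SEM, n = 3 unless otherwise noted.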

Cavia porcellus [4] = species on record: Cavia porcellus; assay: Reversible opioid agonist activity in the electrically stimulated guinea pig ileum(GPI) at 1 uM concentration (Experiment 1)
Mus musculus [5] = species on record: Mus musculus; assay: (§2) Reversible opioid agonist activity in the electrically stimulated mouse vas deferens(MVD) at 1 uM concentration; assay type: functional
[6] = target: Delta-type opioid receptor (Mus musculus) (UniProt P32300); assay: Ratio of IC50 of DADLE (agonist) after 10 min of incubation along with compound (antagonist) and IC50 of agonist in the absence of compound for delta opioid receptor at 1 uM in MVD assay; assay type: functional
Delta-type opioid receptor (Mus musculus), sequence (P32300 whole entry): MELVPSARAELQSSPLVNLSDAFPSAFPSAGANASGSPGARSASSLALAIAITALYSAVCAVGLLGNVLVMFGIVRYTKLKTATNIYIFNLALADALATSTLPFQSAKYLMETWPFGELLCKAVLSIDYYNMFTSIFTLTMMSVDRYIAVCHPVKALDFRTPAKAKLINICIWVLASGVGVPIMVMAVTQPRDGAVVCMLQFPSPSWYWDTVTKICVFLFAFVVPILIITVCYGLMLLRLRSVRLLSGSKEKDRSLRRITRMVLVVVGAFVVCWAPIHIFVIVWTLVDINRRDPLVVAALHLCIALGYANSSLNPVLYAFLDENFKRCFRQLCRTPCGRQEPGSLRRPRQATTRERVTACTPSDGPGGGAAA
Method in brief: as §1

[7] = target: Mu-type opioid receptor (Cavia porcellus) (UniProt P97266); assay: Ratio of IC50 of […] (agonist) after 10 min of incubation along with compound (antagonist) and IC50 of agonist in absence of compound for mu opioid receptor at 1 uM in GPI assay (Exp 2); assay type: functional
Method in brief: as §1

Cavia porcellus [8] = species on record: Cavia porcellus; assay: (§3) Reversible opioid agonist activity in the electrically stimulated guinea pig ileum(GPI) at 1 uM concentration (Exp 2)
Mus musculus [9] = species on record: Mus musculus; assay: Ratio of IC50 of morphine (agonist) expossed to the compound for 10 min and then washed 30 times to Ratio of IC50 of morphine (agonist) prior to exposure to compound; assay type: functional
Method in brief: (§4)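 Irreversible antagonism was measured in isolated tissue. The tissue was exposed to the compound for 10 min (30 min in some cases), then washed 30 times with fresh buffer to remove non-covalently bound ligand. Agonist IC50 was then redetermined. The ratio is this post-wash IC50 over the agonist IC50 in the same tissue before exposure. Mean ± SEM, n = 3 unless otherwise noted.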

Cavia porcellus [10] = species on record: Cavia porcellus; assay: (§5) Reversible opioid agonist activity in the electrically stimulated guinea pig ileum(GPI) at 1 uM concentration (Exp 1); assay type: functional
[11] = target: Delta-type opioid receptor (Homo sapiens) (UniProt P41143); settings: Cavia porcellus; 1 uM
Delta-type opioid receptor (Homo sapiens), sequence (P41143 whole entry): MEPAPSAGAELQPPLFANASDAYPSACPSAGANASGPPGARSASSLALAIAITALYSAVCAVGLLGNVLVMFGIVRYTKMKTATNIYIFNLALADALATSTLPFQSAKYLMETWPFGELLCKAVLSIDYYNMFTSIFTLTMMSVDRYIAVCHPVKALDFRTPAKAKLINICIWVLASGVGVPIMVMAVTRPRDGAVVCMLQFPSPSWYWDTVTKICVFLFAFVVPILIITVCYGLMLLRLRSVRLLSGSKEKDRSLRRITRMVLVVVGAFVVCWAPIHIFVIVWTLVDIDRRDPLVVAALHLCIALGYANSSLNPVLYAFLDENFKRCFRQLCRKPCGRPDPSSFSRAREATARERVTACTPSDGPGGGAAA

[12] = target: Delta-type opioid receptor (Homo sapiens) (UniProt P41143); settings: Cavia porcellus; 1 uM; remark: listed apart in the source
[13] = target: Kappa-type opioid receptor (Cavia porcellus) (UniProt P41144); assay: Ratio of IC50 of ethylketazocine (agonist) after 10 min of incubation along with compound (antagonist) and IC50 of agonist in absence of compound for kappa opioid receptor at 1 uM in GPI assay (Exp 1); assay type: functional
Kappa-type opioid receptor (Cavia porcellus), sequence (P41144 whole entry): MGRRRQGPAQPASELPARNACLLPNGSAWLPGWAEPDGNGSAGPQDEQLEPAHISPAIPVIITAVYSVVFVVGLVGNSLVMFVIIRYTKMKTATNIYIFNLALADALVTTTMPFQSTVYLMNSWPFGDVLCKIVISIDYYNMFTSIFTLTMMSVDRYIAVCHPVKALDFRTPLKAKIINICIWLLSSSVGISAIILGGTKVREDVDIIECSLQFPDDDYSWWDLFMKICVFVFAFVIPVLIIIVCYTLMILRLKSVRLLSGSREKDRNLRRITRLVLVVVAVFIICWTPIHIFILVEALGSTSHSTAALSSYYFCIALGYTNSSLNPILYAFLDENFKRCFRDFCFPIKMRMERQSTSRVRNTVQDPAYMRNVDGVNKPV
Method in brief: as §1

[14] = target: Kappa-type opioid receptor (Cavia porcellus) (UniProt P41144); settings: 1 uM
[15] = target: Delta-type opioid receptor (Mus musculus) (UniProt P32300); settings: 10 uM
[16] = target: Delta-type opioid receptor (Homo sapiens) (UniProt P41143); settings: Cavia porcellus; 1 uM; remark: listed apart in the source
Mus musculus [17] = species on record: Mus musculus; assay: Ratio of IC50 of DADLE (agonist) expossed to the compound for 10 min and then washed 30 times to Ratio of IC50 of morphine (agonist) prior to exposure to compound; assay type: functional
Method in brief: as §4

[18] = target: T1, Opioid receptors; mu/kappa/delta (Homo sapiens) (UniProt P41145+P41143+P35372); assay: as §5; assay type: functional, tissue-based; settings: Cavia porcellus, target entry is the homologue from another species
T1 sequence (P35372 whole entry, looked up): as the sequence (P35372 whole entry) above
T1 sequence (P41143 whole entry, looked up): as the sequence (P41143 whole entry) above
T1 sequence (P41145 whole entry, looked up): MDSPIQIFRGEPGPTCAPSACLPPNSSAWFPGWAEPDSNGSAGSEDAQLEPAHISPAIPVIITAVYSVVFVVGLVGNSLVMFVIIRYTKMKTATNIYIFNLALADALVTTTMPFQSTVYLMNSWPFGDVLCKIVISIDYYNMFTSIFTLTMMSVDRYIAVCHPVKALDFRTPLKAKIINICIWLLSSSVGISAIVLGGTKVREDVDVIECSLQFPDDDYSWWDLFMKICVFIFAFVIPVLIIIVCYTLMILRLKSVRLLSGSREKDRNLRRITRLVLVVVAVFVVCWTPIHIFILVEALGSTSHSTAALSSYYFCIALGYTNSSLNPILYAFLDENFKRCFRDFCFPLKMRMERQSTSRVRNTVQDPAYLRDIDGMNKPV

[19] = target: Mu-type opioid receptor (Cavia porcellus) (UniProt P97266); assay: Ratio of IC50 of […] (agonist) after 10 min of incubation along with compound (antagonist) and IC50 of agonist in absence of compound for Opioid receptor mu 1 at 1 uM in GPI assay; assay type: functional
Method in brief: as §1

[20] = target: T1, Opioid receptors; mu/kappa/delta (Homo sapiens); assay: as §3; assay type: functional, tissue-based; settings: Cavia porcellus, target entry is the homologue from another species
[21] = target: Delta-type opioid receptor (Mus musculus) (UniProt P32300); assay: Ratio of IC50 of DADLE (agonist) after 10 min of incubation along with compound (antagonist) and IC50 of agonist in the absence of compound for Opioid receptor delta 1 at 10 uM in MVD assay; assay type: functional
Method in brief: as §1

[22] = target: Mu-type opioid receptor (Mus musculus) (UniProt P42866); assay: Ratio of IC50 of […] (agonist) after 10 min of incubation along with compound (antagonist) and IC50 of agonist in absence of compound for Opioid receptor mu 1 at 1 uM in MVD assay; assay type: functional
Mu-type opioid receptor (Mus musculus), sequence (P42866 whole entry): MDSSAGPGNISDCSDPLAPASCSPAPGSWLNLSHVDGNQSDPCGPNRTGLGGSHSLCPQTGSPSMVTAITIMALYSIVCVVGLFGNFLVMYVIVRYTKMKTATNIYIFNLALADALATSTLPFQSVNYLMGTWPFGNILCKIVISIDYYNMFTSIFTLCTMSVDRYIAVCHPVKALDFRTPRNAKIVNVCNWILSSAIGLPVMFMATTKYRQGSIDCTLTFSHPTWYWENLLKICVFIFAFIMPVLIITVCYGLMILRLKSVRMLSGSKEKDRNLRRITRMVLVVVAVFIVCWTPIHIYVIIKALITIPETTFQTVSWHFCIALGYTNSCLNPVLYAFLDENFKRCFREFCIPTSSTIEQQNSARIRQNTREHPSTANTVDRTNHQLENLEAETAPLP
Method in brief: as §1

[23] = target: Delta-type opioid receptor (Mus musculus) (UniProt P32300); assay: Ratio of IC50 of DADLE (agonist) after 10 min of incubation along with compound (antagonist) and IC50 of agonist in the absence of compound for Opioid receptor delta 1 at 1 uM in MVD assay; assay type: functional
Method in brief: as §1

[24] = target: Kappa-type opioid receptor (Cavia porcellus) (UniProt P41144); assay: Ratio of IC50 of ethylketazocine (agonist) after 10 min of incubation along with compound (antagonist) and IC50 of agonist in absence of compound for Opioid receptor kappa 1 at 1 uM in GPI assay; assay type: functional
Method in brief: as §1

[25] = target: T2, Opioid receptor (Mus musculus) (UniProt P42866+P32300+P33534); assay: Reversible opioid agonist activity in the electrically stimulated mouse vas deferens(MVD) at 10 uM of concentration; assay type: functional
T2 sequence (P32300 whole entry, looked up): as the sequence (P32300 whole entry) above
T2 sequence (P33534 whole entry, looked up): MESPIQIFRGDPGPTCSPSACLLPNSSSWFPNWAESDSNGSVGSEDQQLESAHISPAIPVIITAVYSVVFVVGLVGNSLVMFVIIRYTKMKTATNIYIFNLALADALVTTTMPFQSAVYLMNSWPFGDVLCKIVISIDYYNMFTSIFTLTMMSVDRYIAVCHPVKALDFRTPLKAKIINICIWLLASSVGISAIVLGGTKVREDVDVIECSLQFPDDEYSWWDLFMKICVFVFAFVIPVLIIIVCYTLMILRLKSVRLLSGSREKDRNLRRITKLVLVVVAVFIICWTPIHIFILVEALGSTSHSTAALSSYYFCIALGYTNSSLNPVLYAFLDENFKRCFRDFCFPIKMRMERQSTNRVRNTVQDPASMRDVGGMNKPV
T2 sequence (P42866 whole entry, looked up): as the sequence (P42866 whole entry) above

[26] = target: T2, Opioid receptor (Mus musculus); assay: as §2; assay type: functional

Compound	IC50 ratio [1]	IC50 ratio [3]	inhibition at 1 µM (Mus musculus [5])	IC50 ratio [6]	IC50 ratio [7]	inhibition at 1 µM (Cavia porcellus [8])	IC50 ratio (Mus musculus [9])	IC50 ratio [13]	IC50 ratio [14]	other results
C=CCN(CC=C)[C@@H](Cc1ccc(O)cc1)C(=O)NCC(=O)NCC(=O)N[C@@H](Cc1ccc(N(CCCl)CCCl)cc1)C(=O)N[C@@H](CC(C)C)C(=O)O ({Tyr(Nα,Nα-allyl2)}-GG[Phe(4-N(CH2CH2Cl)2)]L-OH)	0.6	1.1	4.2%	1.2	1.1 and 1	–	–	–	–	inhibition at 1 µM (Cavia porcellus [2]): 10%; inhibition at 1 µM (Cavia porcellus [4]): 23%
CC(C)C[C@H](NC(=O)[C@H](Cc1ccccc1)NC(=O)CNC(=O)CNC(=O)[C@H](Cc1ccc(O)cc1)N(Cc1ccccc1)Cc1ccccc1)C(=O)O ({Tyr(Nα,Nα-Bn2)}-GGFL-OH)	–	0.6	11.4%	6.6	–	2.9%	1	1	1	inhibition at 1 µM (Cavia porcellus [10]): 1.9%; IC50 ratio [11]: 0.8; IC50 ratio [12]: 1.2; IC50 ratio [15]: 96.9; IC50 ratio [16]: 2.5
C=CCN(CC=C)[C@@H](Cc1ccc(O)cc1)C(=O)NC(C)(C)C(=O)NC(C)(C)C(=O)N[C@@H](Cc1ccccc1)C(=O)N[C@@H](CC(C)C)C(=O)O ({Tyr(Nα,Nα-allyl2)}-[Aib][Aib]FL-OH)	–	–	–	–	–	–	0.8	–	–	IC50 ratio (Mus musculus [17]): 5.5; inhibition [18]: 16.2%; IC50 ratio [19]: 0.5 and 0.6; inhibition [20]: 37.8%; IC50 ratio [21]: 147; IC50 ratio [22]: 0.8; IC50 ratio [23]: 15.6; IC50 ratio [24]: 0.7 and 0.9; inhibition [25]: 15.8%; inhibition [26]: 8.4%
C=CCN(CC=C)[C@@H](Cc1ccc(O)cc1)C(=O)NCC(=O)NCC(=O)N[C@@H](Cc1ccccc1)C(=O)N[C@@H](CC(C)C)C(=O)O ({Tyr(Nα,Nα-allyl2)}-GGFL-OH)	0.8	0.8	10%	2.7	1.1	0%	–	0.6	1.1	inhibition at 1 µM (Cavia porcellus [10]; Cavia porcellus, Ileum): -6.7%

— ChEMBL document CHEMBL1123840, “Synthesis and evaluation of melphalan-containing N,N-dialkylenkephalin analogues as irreversible antagonists of the delta opioid receptor” (J Med Chem, 1987)
